Screening results from PubChem BioAssay.
A selection: hits, their analogues and other compounds. The true share with any hit is near 4.8%.
HSF1 inhib – HSF1 inhibition | NIH3T3-HGL HSE-luciferase, MG132-induced, luminescence 8 h; hits give low values | activity change, negative = inhibition, % at 7.5 µM (by protocol) | actives 0.77% (n = 300,000) | AID 2098;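 active = more than half of replicate wells show activity change below -50%, luminescence cut by over half; inconclusive = some wells, but at most half, below -50%; inactive = no replicate well below -50%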;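 note: luciferase reports HSF-1 transcriptional activity via heat shock element; 0% = median of DMSO wells and -100% = zero luminescence signal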
Jurkat NFkB inh – lowers PMA/ionomycin-induced NF-kB signal in Jurkat cells | actives 0.53% (n = 330,000) | AID 435003 | PMA/ionomycin-induced NF-kB luciferase reporter, luminescence | inhibition, % at 4 µM; in the data active = inhibition above about 50%
HSF-1 act – increases HSF-1 driven luciferase reporter signal. NIH3T3-HGL HSF-1 luciferase reporter, MG132, 8 h; 100% = twice DMSO control signal. activation, % at 9 µM. actives 1.7% (n = 300,000). AID 504408;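 active = mean replicate activation of at least 50% with a set share of replicates each reaching 50%; inconclusive = only one of those two conditions met; inactive = mean below 50% and too few replicates reaching it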;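 note: 0% = median of the neutral control wells and 100% = twice that signal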
697 NFkB inh – inhibitors of the PMA/ionomycin-induced NF-kB reporter in 697 B cells; 697 B-cell NF-kB luciferase reporter, 16 h; inhibition, % at 4 µM; actives 0.33% (n = 330,000); AID 435022; in the data active = inhibition above about 35%
GPR7 antagonist – antagonists of human GPR7 (neuropeptides B/W receptor 1); GPR7-expressing cells, fluorescence antagonist assay; inhibition, % at 4.4 µM; actives 1.1% (n = 290,000); in the data active = inhibition above about 16%, passing the limit was not always enough;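 note: cells stimulated with the agonist NPW; 0% = agonist with vehicle and 100% = vehicle without agonist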
Target sequence (P48145 whole entry, looked up): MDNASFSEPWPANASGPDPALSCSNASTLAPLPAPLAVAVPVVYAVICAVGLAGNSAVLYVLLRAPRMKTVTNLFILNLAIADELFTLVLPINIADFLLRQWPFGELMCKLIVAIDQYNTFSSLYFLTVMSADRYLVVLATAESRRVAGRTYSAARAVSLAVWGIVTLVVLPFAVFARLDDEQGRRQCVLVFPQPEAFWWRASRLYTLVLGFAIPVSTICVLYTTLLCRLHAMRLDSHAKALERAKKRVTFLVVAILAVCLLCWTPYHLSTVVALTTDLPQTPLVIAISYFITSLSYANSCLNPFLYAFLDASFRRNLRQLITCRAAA
T cruzi repl – blocks replication of Trypanosoma cruzi; T. cruzi beta-gal in NIH3T3, luminescence, 90 h; inhibition, % (test concentration not listed); actives 1.4% (n = 300,000); AID 1885;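 active = mean inhibition across valid replicates above about 55%, limit read from the data; inconclusive = mean below that limit but half or more replicates reach it; inactive = mean below it, under half of replicates reach it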;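 note: signal also drops with host cell toxicity which is not excluded here; 0% = plate median of DMSO wells and 100% = zero luminescence signal; higher percent means less beta-gal luminescence so fewer parasites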
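Incubation – ≥90 h infection period, 3 h prior cell attachment · System – NIH/3T3 fibroblasts plus reporter T. cruzi · Doses – compound pinned at 50 nL/well, DMSO · Read-out basis – percent inhibition of parasite-derived β-gal signal · Signal – luminescent β-galactosidase signal after 60 min lysis · Also added – 5000 T. cruzi trypomastigotes/well · Medium – Low-serum DMEM with 2% FBS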
GPR7 antag conf – confirmation of human GPR7 antagonists; shares compounds with GPR7 antagonist; GPR7-expressing cells, calcium fluorescence antagonist mode; inhibition, % at 4.4 µM; actives 52% (n = 2,400); AID 1952; in the data active = inhibition above about 24%;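 note: stimulated with the GPR7 agonist NPW; 0% = agonist plus vehicle and 100% = vehicle alone without agonist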
MCHR1 antag – antagonizes human MCHR1, a GPR7 antagonist counter-screen; shares compounds with GPR7 antagonist; AID 2148; inhibition, % at 4.4 µM; actives 62% (n = 2,400); MCHR1-expressing cells, fluorescence antagonist assay; in the data active = inhibition above about 22%;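 note: 0% = vehicle with agonist and 100% = vehicle without agonist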
Active calls of the source: *; ? = inconclusive; nt = not tested or not shown.

SMILES	HSF1 inhib	Jurkat NFkB inh	HSF-1 act	697 NFkB inh	GPR7 antagonist	T cruzi repl	GPR7 antag conf	MCHR1 antag
O=C(O)c1ccc2c(=O)n3c(nc2c1)/C(=C/c1ccc(Cl)cc1Cl)CC3	-4	-2	8	12	-6	9	nt	nt
Cc1ccc(NC2c3ncccc3C(=O)N2C2CCCCC2)cc1C (stereo not drawn)	0	6	-2	-7	-4	-11	nt	nt
C=CCNC(=S)N1CCc2c([nH]c3ccccc23)C1C (stereo not drawn)	-2	-15	13	15	11	-3	nt	nt
Cc1ccc(NC(=O)C2C3CCCCC32)cc1[N+](=O)[O-] (stereo not drawn)	18	-51	30	-53	-16	7	nt	nt
N#C/C(=C/c1ccc(Br)o1)C(N)=S	-2	10	8	9	-13	4	nt	nt
COc1ccc(NC(=O)Nc2cccc3c2O[C@@H](CN(C)CC2CCCCC2)[C@@H](C)CN([C@H](C)CO)C3=O)cc1	nt	-11	nt	-28	nt	nt	nt	nt
O=C(NCCc1ccccc1)C1CCN(C2CCN(Cc3ccco3)CC2)CC1	-3	13	-3	0	-21	6	nt	nt
O=C(NC(NC(=S)Nc1ccccc1Cl)C(Cl)(Cl)Cl)c1cccc(Cl)c1 (stereo not drawn)	-1	21	32	8	27*	60*	49*	61*
COc1ccc2c(CC(=O)NNC(=O)c3cccs3)coc2c1	nt	7	nt	13	nt	nt	nt	nt
c1ccc2c(Nc3nnc(-c4ccncc4)s3)cccc2c1	14	-60	-2	-59	-1	57*	nt	nt
COC(=O)c1ccc(-c2nc(CN3CCCN(C(=O)c4ccco4)CC3)c(C)o2)cc1	0	-26	2	-33	4	19	nt	nt
CCc1cccc(CC)c1NC(=O)CN(CC(=O)O)CC(=O)O	nt	9	nt	30	nt	nt	nt	nt
COc1ccccc1NC(=O)Oc1cccc(OC(=O)c2ccccc2)c1	3	8	10	2	21	9	10	20
Cc1ccc(C(=O)COC(=O)c2cn(-c3ccccc3)nc2-c2ccccc2)cc1[N+](=O)[O-]	-3	17	4	-5	-5	6	nt	nt
COc1ccc(Cl)cc1N(C(=O)c1ccco1)C(C(=O)NC1CCCC1)c1cccnc1 (stereo not drawn)	6	-10	36	-10	23*	5	9	2
Cc1cc(C)nc(/N=C(\N)Nc2ccc(-c3ccccc3)cc2)n1	-13	40	-33	-38	65*	7	65*	81*
COc1cc(NC2c3ccccc3C(=O)N2Cc2ccc3c(c2)OCO3)cc(OC)c1OC (stereo not drawn)	4	-2	-5	-9	26*	-7	12	20
CCCCCCCN1C(Nc2ccccc2)=NC[C@@H]1CC(C)C	1	6	-6	-30	44*	33	40*	34*
O=C(NCc1ccco1)/C(=C\c1ccc(F)cc1)NC(=O)c1ccco1	-9	-7	7	4	29*	-3	5	7
CCOC(=O)N(NC(=O)C(O)(C(C)C)C(C)C)c1ccccc1	-11	-9	1	0	-2	-18	nt	nt
NS(=O)(=O)c1ccc(CNC(=O)/C=C/c2c(F)cccc2Cl)cc1	-6	-12	7	12	1	-5	nt	nt
COc1ccc(CN(C)C(=O)c2ccc(NS(=O)(=O)c3ccc(F)cc3)cc2)c(OC)c1	3	-14	4	6	22*	4	10	2
COc1ccccc1C(=O)/C=C/c1ccc(N2CCCCC2)c([N+](=O)[O-])c1	3	-5	10	-4	-14	26	nt	nt
COC(=O)c1sc2ccccc2c1NC(=O)c1ccc(S(=O)(=O)N2CCC(C)CC2)cc1	-7	1	-27	20	8	4	nt	nt
Cc1ccc(NS(=O)(=O)c2ccc(C(=O)NCC(c3ccco3)N(C)C)cc2)cc1 (stereo not drawn)	-5	7	-7	-3	34*	5	52*	43*
SMILES	HSF1 inhib	Jurkat NFkB inh	HSF-1 act	697 NFkB inh	GPR7 antagonist	T cruzi repl	GPR7 antag conf	MCHR1 antag
CC(C)CC(=O)Nc1ccc(C(=O)CN2C(=O)NC3(CCOc4ccccc43)C2=O)cc1 (stereo not drawn)	7	19	18	0	nt	14	nt	nt
CC1CN(C(=O)c2ccc(NS(=O)(=O)c3ccc(C(C)(C)C)cc3)cc2)CC(C)O1 (stereo not drawn)	-2	13	7	9	33*	9	32*	42*
COc1ccc(-c2cc(=O)c3ccccc3s2)cc1	15	-120	23	-159	35*	7	7	27*
CSCCC(NC(=O)c1ccco1)C(=O)OC(C)C(=O)NC(=O)NC1CCCCC1 (stereo not drawn)	-1	-2	9	-12	29*	-4	23	48*
O=C(Oc1ccc(C(=S)N2CCC(O)CC2)cc1)c1ccc(Cl)cc1	3	8	6	14	26*	-9	34*	38*
O=C(NC1CCCCC1)C(c1cccs1)N(Cc1cccs1)C(=O)c1cccs1 (stereo not drawn)	-2	-25	24	5	32*	3	31*	42*
CCN(Cc1ccccc1)Cc1nnnn1Cc1ccccc1	-1	11	5	2	26*	15	18	16
CCOc1ccccc1NC(=O)c1cc(S(=O)(=O)NCc2ccco2)ccc1F	2	-3	12	-2	24*	0	-11	8
Cc1ccccc1NC(=O)CCC(=O)OCC(=O)c1cccc([N+](=O)[O-])c1	-6	-4	-21	12	-5	-15	nt	nt
Cn1c(SCC(=O)Nc2cccc(S(=O)(=O)NC3=NCCCCC3)c2)nnc1-c1ccccc1	-3	1	-5	-16	-3	6	nt	nt
Cc1ccc(N2C(=O)C3C4C=CC(CNC(=S)Nc5ccc(Cl)cc5)(O4)C3C2=O)cc1 (stereo not drawn)	29	-3	55*	-43	21*	-7	29*	19
CCC(CC)C1C(C#N)=C(N)SC(N)=C1C#N	5	13	20	6	22*	-15	10	18
CCOc1cccc(CNc2ccc(O)cc2)c1OCc1ccc(Cl)cc1	2	-1	11	-4	-4	-5	nt	nt
N#Cc1cc2c(nc1SCC(=O)O)CCCC2	-3	-13	-10	-33	-3	-13	nt	nt
CC1CCCN(S(=O)(=O)c2ccc(C(=O)Nc3nnc(C4CC4)o3)cc2)C1 (stereo not drawn)	-16	1	-23	-9	2	-6	nt	nt
O=C(O)CCCCNS(=O)(=O)/C=C/c1ccccc1	-1	-2	5	9	-10	-10	nt	nt
CC1=NN(c2ccccc2)C(=O)C1N=Nc1ccc(C)cc1 (stereo not drawn)	2	4	20	13	-4	2	nt	nt
CCCn1c(=O)n(CC(=O)NCC2CCCO2)c(=O)c2c3c(sc21)COC(C)(C)C3 (stereo not drawn)	6	1	14	1	-8	-3	nt	nt
